# From PubChem BioAssay
# SENP6 block – SENP6 protease inhibition. actives 1.8% (n = 330,000). Recombinant SENP6 catalytic domain, aminoluciferin luminescence. Q9GZR1. inhibition, % at 10 µM. AID 2599;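 active means inhibition above about 50% at the single tested dose, limit read from the data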;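 further: plate controls were DMSO wells with enzyme for no effect and DMSO wells lacking enzyme for full effect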
# SENP1 inh – blocks the human SENP1 SUMO protease catalytic domain; inhibition, % at 10 µM; Q9P0U3; actives 0.21% (n = 360,000); recombinant SENP1 catalytic domain, CyPet-SUMO1-YPet FRET cleavage;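 active means inhibition at least 30% at 10 µM, raw YFP signal under a set limit, fluorescence ratio 0.5 to 1.5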;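 further: 0% = enzyme with DMSO and 100% = no enzyme wells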
#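 system = hSENP1 catalytic domain, recombinant | reagent = SFCypet-SUMO1-SFYpet substrate at 25 nM | doses = one dose per compound, 10 µM, 0.5% DMSO | incubation = enzyme reaction for 50 min at room temperature, dark | measured by = FRET, CFP and YFP emission | controls = no-enzyme low, enzyme-DMSO high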
# SENP8 block-1 – blocks the human protease SENP8; purified SENP8, Z-RLRGG-aminoluciferin cleavage, luminescence; inhibition, % at 10 µM; actives 1.2% (n = 330,000); in the data active means inhibition above about 50%
# Target sequence (Q96LD8 whole entry, looked up): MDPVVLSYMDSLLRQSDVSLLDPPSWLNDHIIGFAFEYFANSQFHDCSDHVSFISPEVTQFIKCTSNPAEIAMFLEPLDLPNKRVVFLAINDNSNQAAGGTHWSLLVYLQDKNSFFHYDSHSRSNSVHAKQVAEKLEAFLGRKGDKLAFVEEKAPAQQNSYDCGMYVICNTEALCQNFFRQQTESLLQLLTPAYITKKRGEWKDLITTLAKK
# SENP7 block – blocks the human protease SENP7. Q9BQF6. recombinant SENP7, Z-RLRGG-aminoluciferin luminescence, 40 min. inhibition, % at 5 µM. actives 1.5% (n = 330,000);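 active means inhibition above about 50% at the single test dose, limit read from the data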;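 further: plate controls were DMSO with enzyme for no effect and no enzyme buffer wells for full effect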
# Target sequence (Q9BQF6 706-1050 limits assumed): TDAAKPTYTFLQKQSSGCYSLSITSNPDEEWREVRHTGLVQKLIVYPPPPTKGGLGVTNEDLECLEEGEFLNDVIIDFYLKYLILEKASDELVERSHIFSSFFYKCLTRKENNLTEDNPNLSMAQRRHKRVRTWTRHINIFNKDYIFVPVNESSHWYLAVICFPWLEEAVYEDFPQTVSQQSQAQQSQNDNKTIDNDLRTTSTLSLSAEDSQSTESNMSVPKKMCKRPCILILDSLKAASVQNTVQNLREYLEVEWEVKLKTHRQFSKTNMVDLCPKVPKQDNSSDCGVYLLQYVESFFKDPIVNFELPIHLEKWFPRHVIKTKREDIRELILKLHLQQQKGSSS
# SENP8 block-2 – inhibitors of human SENP8 protease | Q96LD8 | recombinant SENP8, Nedd8 substrate fluorescence | inhibition, % at 20 µM | actives 0.64% (n = 360,000) | AID 602440; in the data active means inhibition mostly above about 40%, no sharp cut-off; inactive means mostly below about 27%
# SENP8 conf – human SENP8 inhibition, confirmed; shares compounds with SENP7 block; Recombinant SENP8, Z-RLRGG-aminoluciferin luminescence, 60 min; inhibition, % at 12.5 µM; actives 40% (n = 6,200); AID 488912;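 active means mean inhibition across replicates above about 50%, limit read from the data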
# SENP6 confirm – confirmation of human SENP6 protease inhibitors | shares compounds with SENP7 block | recombinant SENP6, Z-RLRGG-aminoluciferin luminescence | inhibition, % at 12.5 µM | actives 58% (n = 6,200) | AID 488915
# SENP7 confirm – confirmation of human SENP7 protease inhibitors; inhibition, % at 12.5 µM; recombinant SENP7, Z-RLRGG-aminoluciferin luminescence, 40 min; actives 69% (n = 6,200); shares compounds with SENP7 block
# Casp3 SENP sel – caspase-3 inhibition (SENP selectivity assay) | shares compounds with SENP7 block | purified caspase-3, Z-DEVD-aminoluciferin luminescence, 60 min | inhibition, % at 12.5 µM | actives 60% (n = 6,200) | AID 488918;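 active means mean inhibition above about 50%, limit read from the data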;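 further: plate controls were enzyme with DMSO for no effect and wells without caspase-3 for full effect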
# SENP luc ctr – interferes with luciferase luminescence in SENP counter-screen. AID 488919. inhibition, % at 12.5 µM. shares compounds with SENP7 block. actives 39% (n = 6,200). Pre-incubated SENP8/Z-RLRGG-aminoluciferin, luciferase luminescence interference;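 active means mean inhibition above about 50% when retested at one dose, limit read from the data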;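 further: plate controls were DMSO wells with completed reaction for no effect and substrate without enzyme for full effect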
# Starred values were filed as active, the others as inactive; i = inactive; nt = not tested or not shown. Only some compounds are listed: those with a hit (about 2.5% of all), similar ones and a draw of the others.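 How the source made its calls, unless noted: active means mean inhibition above about 50% in the one-dose retest (limit read from the data); inactive means the rest.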
SMILES,SENP6 block,SENP1 inh,SENP8 block-1,SENP7 block,SENP8 block-2,SENP8 conf,SENP6 confirm,SENP7 confirm,Casp3 SENP sel,SENP luc ctr
COc1ccc(C(=O)/C=C/c2ccc(O)cc2)cc1,48,1,51*,62*,-62,9,57*,76*,11,89*
CC[C@@H](C)C(NC(=O)OC(C)(C)C)c1cn([C@@H](Cc2ccc(O)cc2)C(=O)N2CCN(C(=O)OC(C)(C)C)CC2)nn1 (some centres undefined),82*,4,48,33,3,-1,-5,0,6,7
Cc1ccc2nc(-c3ccccc3N)[nH]c2c1,93*,-1,90*,95*,-437,32,96*,102*,91*,90*
O=C(CS(=O)(=O)c1ccccc1)c1ccc2c(c1)OCCO2,57*,0,34,51*,4,63*,60*,86*,82*,65*
CC1=NN(c2ccccc2)C(=O)/C1=C/c1cccs1,9,0,-1,19,16,nt,nt,nt,nt,nt
CC(=O)Oc1ccc(-c2csc(Nc3ccccn3)n2)cc1,nt,2,nt,nt,0,nt,nt,nt,nt,nt
Cc1cccn2c(=O)nc(SCC(=O)c3ccccc3)nc12,-8,0,1,3,-25,nt,nt,nt,nt,nt
CCc1nnc(NC(=O)c2ccc(-c3ccccc3Cl)o2)s1,33,-1,10,68*,-228,5,3,1,9,-3
Cc1ccc(-n2nc3ccc(N)cc3n2)cc1C,91*,-26,82*,32,-446,-5,94*,101*,82*,52*
O=C(CCN1C(=O)/C(=C/c2ccccc2Cl)SC1=S)NN1CCOCC1,37,3,45,52*,14,8,8,8,16,4
Cc1cc(C(=O)Nc2nc3c(s2)CCCC3)cs1,84*,-2,67*,86*,-4,2,75*,98*,84*,21
Cc1ccc(S(=O)(=O)N2C[C@H]3C(=O)C[C@@H](c4ccccc4F)N(S(=O)(=O)c4ccc(C)cc4)[C@H]3C[C@H]2c2ccccc2)cc1,nt,0,nt,nt,17,nt,nt,nt,nt,nt
COc1ccccc1OCC(=O)NNc1c2ccccc2nc2ccccc12,6,-11,4,-5,-4,nt,nt,nt,nt,nt
O=C(Cc1ccccc1)Nc1nc2ccccc2s1,5,-5,-13,-1,-2,nt,nt,nt,nt,nt
CC1=NN2C(=N)/C(=C\c3cc(C)n(-c4ccccc4)c3C)C(=O)N=C2S1,-2,-35,-1,-2,-304,nt,nt,nt,nt,nt
O=C(OCc1ccccc1)c1ccccc1O,15,nt,22,40,nt,nt,nt,nt,nt,nt
COc1ccccc1NC(=O)Cc1cccc2ccccc12,-35,0,2,12,6,nt,nt,nt,nt,nt
O=S(=O)(Nc1nc(-c2sccc2Cl)cs1)c1cc(Cl)ccc1Cl,74*,4,10,3,37,9,15,5,6,11
CS(=O)(=O)N(CC(=O)Nc1ccccc1Br)Cc1ccccc1,3,1,1,-3,2,nt,nt,nt,nt,nt
CC1CCCCN1C(=O)Cn1c(=O)oc2cc(S(=O)(=O)N3CCCC3)ccc21 (centres undefined),-8,1,10,-7,16,nt,nt,nt,nt,nt
CC(C)CCN(C(=O)c1csnn1)C(C(=O)NC1CCCCC1)c1ccc(F)cc1 (centres undefined),7,0,-8,-7,13,nt,nt,nt,nt,nt
Cc1ccc(-n2nc3ccc(N)cc3n2)c(C)c1,78*,-117,65*,43,-313,4,20,29,12,12
Cc1cccc(C(=O)Nc2ccc(O)cc2C(=O)O)c1,93*,4,88*,77*,13,88*,90*,100*,95*,91*
CC1Sc2ccc(C(=O)OCc3ccccc3Cl)cc2NC1=O (centres undefined),55*,-1,6,70*,-9,-24,-11,-1,2,-5
COc1ccc(C(=O)Nc2cc(OC)cc(OC)c2)cc1,87*,3,81*,89*,15,86*,83*,96*,88*,83*
SMILES,SENP6 block,SENP1 inh,SENP8 block-1,SENP7 block,SENP8 block-2,SENP8 conf,SENP6 confirm,SENP7 confirm,Casp3 SENP sel,SENP luc ctr
Cc1cccc(C)c1OCc1cc(C(=O)N2CCN(c3ccccc3)CC2C)no1 (centres undefined),7,1,2,0,-4,nt,nt,nt,nt,nt
CCOC(=O)Cn1cnc(-c2ccc([N+](=O)[O-])cc2)c1,-6,5,-4,4,14,nt,nt,nt,nt,nt
Nc1nc2c(nnn2C2CC(O)C(CO)O2)c(=O)[nH]1 (centres undefined),nt,-1,nt,nt,-1,nt,nt,nt,nt,nt
CC(=O)Nc1cccc(-c2csc(Nc3ccccn3)n2)c1,84*,3,79*,92*,4,88*,87*,98*,68*,88*
Oc1c(Cl)cc(Cl)cc1C=Nc1cc(C(F)(F)F)ccc1N1CCc2ccccc2C1,15,-23,96*,99*,-112,94*,96*,102*,95*,62*
C=CCSc1nnc(-c2ccc(Cl)cc2Cl)o1,60*,4,31,57*,12,18,48,77*,56*,39
CCCSc1nnc(CSc2nc3nc(C)cc(C)n3n2)o1,-14,1,-2,-6,8,nt,nt,nt,nt,nt
CC(C)Nc1ccc(Cl)cc1[N+](=O)[O-],3,nt,1,6,nt,nt,nt,nt,nt,nt
CC(C)C(=O)Nc1nnc(SCC(=O)NC2CCCC2)s1,-30,0,-4,-5,14,nt,nt,nt,nt,nt
CC(C)NC(=O)c1ccc2c3n(nc2c1)-c1ccc(Cl)cc1CO3,24,-2,54*,-1,-46,-2,26,62*,44,11
C=C(C)Cn1c2ccc(NC(=O)NCCc3ccccc3)cc2c(=O)n1C,nt,0,nt,nt,i,nt,nt,nt,nt,nt
Cc1ccc(O)c(N=Nc2ccccc2)n1,93*,1,95*,100*,8,95*,98*,103*,96*,62*
Cc1ccc(/C=C2\SC(=S)N(CCC(=O)NNC(=O)c3ccccc3O)C2=O)cc1,-12,4,4,-1,26,nt,nt,nt,nt,nt
COc1cccc(-c2nnc(Nc3nc4c(F)cccc4s3)o2)c1,90*,-31,84*,37,-278,4,84*,2,60*,50*
Cc1ccc(NC(=O)COc2ccc3c(c2)OCO3)c(Cl)c1,21,-1,0,62*,14,12,6,7,4,-2
